Measured values as given in ChEMBL document CHEMBL1142581, “Resveratrol derivatives from the roots of Vitis thunbergii” (J Nat Prod, 2005).

Experiments:
[1] = Antiplatelet activity against citreated rabbit platelet assessed as arachidonic acid-induced platelet aggregation; format: functional, cell-based; settings: Oryctolagus cuniculus
Procedure, shortened: (§1)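 Washed platelets from fresh rabbit blood, preincubated 2 min at 37 °C with various compound concentrations or 0.5% DMSO (control), then challenged with arachidonic acid or U46619. Turbidimetric aggregation: platelet suspension set as 0% and platelet-free Tyrode solution as 100%. Inhibition % = [1 − sample/control aggregation] × 100. IC50 reported as mean ± SD (n=4).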

[2] = Antiplatelet activity against citreated rabbit platelet assessed as inhibition of 9,11-dideoxy-11 alpha, 9 alpha epoxy-methanoprostaglandin F2alpha-induced platelet aggregation; format: functional, cell-based; settings: Oryctolagus cuniculus; procedure, shortened: as §1
[3] = Antioxidant activity assessed as ABTS radical scavenging activity; format: functional
Procedure, shortened: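 ABTS radical cation generated from 7.5 mM ABTS with 2.5 mM […], then diluted. Various concentrations of vehicle, test agents or Trolox (positive control) were mixed with an equal volume of the diluted radical solution for 6 min. Remaining radical was read as absorbance at 734 nm. EC50 calculated, mean ± SD (n=6).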

Row | Structure (SMILES) | IC50 [1] [µM] | IC50 [2] [µM] | EC50 [3] [µM]
1 | Oc1ccc(/C=C/c2cc(O)cc3c2[C@H](c2cc(O)cc(O)c2)[C@@H](c2ccc(O)cc2)O3)cc1 | > 100 | > 100 | 2.8
2 | Oc1ccc([C@H]2c3c(O)cc(O)cc3[C@H]3c4c(cc(O)cc4[C@@H]2c2cc(/C=C/c4cc(O)cc5c4[C@H](c4cc(O)cc(O)c4)[C@@H](c4ccc(O)cc4)O5)ccc2O)O[C@@H]3c2ccc(O)cc2)cc1 [VITISIN A] | 10.3 | 13.3 | 13.8
3 | O=Cc1ccc(O)c([C@H]2c3cc(O)cc4c3[C@H](c3cc(O)cc(O)c3[C@@H]2c2ccc(O)cc2)[C@@H](c2ccc(O)cc2)O4)c1 [VITISINOL B] | > 100 | 7.8 | 3.6
4 | O=C1C=C(/C=C/c2ccc(O)cc2)C[C@@H](c2cc(O)cc(O)c2)[C@H](c2ccc(O)cc2)C1 [VITISINOL C] | 13.4 | 10.5 | 4.5
5 | Oc1ccc(/C=C/c2cc(O)cc3c2[C@@H](c2cc(O)cc4c2[C@H](c2cc(O)cc5c2[C@@H](c2cc(O)cc(O)c2)[C@H](c2ccc(O)cc2)O5)[C@@H](c2ccc(O)cc2)O4)[C@H](c2ccc(O)cc2)O3)cc1 [MIYABENOL A] | 9 | 7.5 | 6.6
6 | Oc1ccc([C@H]2Oc3cc(O)cc(/C=C/c4ccc5c(c4)[C@H](c4cc(O)cc6c4[C@H](c4cc(O)cc(O)c4)[C@@H](c4ccc(O)cc4)O6)[C@H](c4ccc(O)cc4)O5)c3[C@@H]2c2cc(O)cc(O)c2)cc1 | 5.7 | 3.9 | 4.8
7 | Oc1ccc([C@@H]2c3c(O)cc4c5c3[C@@H]([C@@H](c3ccc(O)cc3)c3c(O)cc(O)cc3[C@@H]5[C@@H](c3ccc(O)cc3)O4)[C@H]2c2cc(O)cc(O)c2)cc1 [AMPELOPSIN C] | 8.1 | 5.9 | 5.4
8 | O=Cc1ccc2c(c1)C(c1cc(O)cc3c1[C@H](c1cc(O)cc(O)c1)[C@@H](c1ccc(O)cc1)O3)[C@H](c1ccc(O)cc1)O2 (some centres undefined) | 7 | 3.1 | 4.4
9 | CC(=O)Oc1ccccc1C(=O)O [ASPIRIN] | 32.7 | – | –
10 | O=C1C=C(/C=C/c2ccc(O)cc2)[C@H]2C(=O)[C@@H]1[C@H](c1ccc(O)cc1)[C@H]2c1cc(O)cc(O)c1 [VITISINOL D] | 15 | 5.7 | 4.1
11 | Cc1c(C)c2c(c(C)c1O)CCC(C)(C(=O)O)O2 (centres undefined) [TROLOX] | – | – | 28.4
